Hits are enriched below; roughly 3.7% of the tested compounds scored in any of these assays.
KCNK3 block: human KCNK3 channel inhibition, primary screen | O14649 | CHO-KCNK3 thallium flux, FluxOR fluorescence; hits give low values | B-score at 10 µM | 340,000 tested, 0.84% active;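 active means B-score under library mean minus 4 SD, starting fluorescence ratio at most library mean plus 5 SD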;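 further: more negative B-score means stronger inhibition of thallium flux through KCNK3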
Target sequence (O14649 whole entry, looked up): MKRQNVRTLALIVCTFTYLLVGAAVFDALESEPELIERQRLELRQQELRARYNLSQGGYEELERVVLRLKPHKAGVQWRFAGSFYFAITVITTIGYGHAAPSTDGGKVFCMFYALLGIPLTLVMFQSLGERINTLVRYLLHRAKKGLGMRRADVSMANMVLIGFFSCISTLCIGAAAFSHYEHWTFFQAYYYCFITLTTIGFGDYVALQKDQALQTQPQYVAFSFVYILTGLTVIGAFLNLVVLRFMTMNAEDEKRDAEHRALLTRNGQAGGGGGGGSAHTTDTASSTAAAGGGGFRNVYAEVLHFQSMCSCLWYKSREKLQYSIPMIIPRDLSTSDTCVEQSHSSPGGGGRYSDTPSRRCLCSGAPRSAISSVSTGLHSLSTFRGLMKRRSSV
KCNQ1 inh: blocks the human KCNQ1 potassium channel; P51787; CHO-K1 KCNQ1, FluxOR thallium flux fluorescence; hits give high values; B-score at 10 µM; 310,000 tested, 1.3% active;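 active means compounds whose thallium flux B-score, printed positive for inhibition, exceeds three library SD while starting fluorescence stays within three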;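 further: channel opened by potassium depolarization with thallium stimulus after 20 min compound exposure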
Kir21 inh: blocks the mouse Kir2.1 inward-rectifier potassium channel; P35561; B-score at 10 µM; 310,000 tested, 0.85% active; HEK293-Kir2.1, FluxOR thallium flux fluorescence; hits give low values; AID 1672;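 active means fluorescence ratio B-score at or below minus 3 SD of library scores, with starting-brightness B-score within 2 SD, cut at about -4.2 in these data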;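 further: channel flux triggered by added potassium and thallium sulfate stimulus; B-score of peak minus minimum fluorescence over baseline after thallium stimulus; more negative B-score means stronger Kir2.1 block with less thallium influx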
KCNQ1 act: potentiates or activates the human KCNQ1 potassium channel. P51787. 310,000 tested, 0.35% active. CHO-K1 KCNQ1, thallium flux FluxOR fluorescence; hits give high values. B-score at 10 µM;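 active means fluorescence ratio B-score, a plate-corrected score, at least three library SD, with initial intensity B-score within 5 SD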
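Doses: Single concentration per compound, DMSO matched to controls | Test system: KCNQ1-transfected CHO-K1 cells | Timing: 90 min dye loading and 20 min compound exposure, both at room temperature | Measured by: Kinetic FluxOR thallium fluorescence, 10-s 1-Hz baseline, 110-s post-stimulus read | Medium: Assay buffer with matched DMSO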
hERG protect: hERG (human) protection from proarrhythmic block; activation (rescue from dofetilide block), less the hit threshold, % at 10 µM; 310,000 tested, 0.51% active; CHO-hERG, FluxOR thallium flux, dofetilide IC70 present; AID 1511;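 active means activation above the mean of controls blocked by dofetilide plus 5 SD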;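 further: thallium influx through hERG after potassium depolarization seen as dye fluorescence rise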
KCNK9 block: blocks the human KCNK9 two-pore domain potassium channel. Q9NPC2. 310,000 tested, 1.2% active. AID 488922. HEK293 KCNK9, FluxOR thallium flux fluorescence; hits give low values. B-score at 10 µM;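 active means ratio B-score over 3 SD below the library mean, with starting fluorescence within 5 SD of its mean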;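 further: negative B-score means less thallium flux so channel inhibition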
KCNK9 inh conf: human KCNK9 inhibitor confirmation; shares compounds with KCNK9 block; HEK293 KCNK9 cells, FluxOR thallium flux fluorescence; inhibition, % at 10 µM; 4,900 tested, 43% active; AID 492992;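 active means thallium signal inhibited by more than 5 SD of the compound-free buffer control wells, on both duplicate plates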;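 further: 0% = assay buffer control wells without compound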
Kir2-1 spec: tests whether KCNK9 modulators also affect mouse Kir2.1. shares compounds with KCNK9 block. Kir2.1 cells, FluxOR thallium flux fluorescence. inhibition, % at 10 µM. 4,900 tested, 4% active;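 active means thallium signal drop more than 5 SD beyond the mean of the no-compound control wells, seen in both duplicate plates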;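 further: signal is fluorescence rise after thallium addition divided by baseline fluorescence; plate controls were assay buffer only for no effect and full block by chlorpromazine control for full effect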
KCNK9 uninduced: second check of KCNK9 modulator effects in non-induced HEK293 cells; inhibition, % at 10 µM; 4,900 tested, 40% active; FluxOR thallium flux; shares compounds with KCNK9 block;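 active means thallium signal drop beyond 5 SD of the untreated control mean, on both duplicate plates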;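 further: plate controls were buffer only IC0 wells for no effect and SID17386958 at its maximal inhibitory level for full effect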
* = called active by the depositor; i = inactive; / = no result given.

SMILES	KCNK3 block	KCNQ1 inh	Kir21 inh	KCNQ1 act	hERG protect	KCNK9 block	KCNK9 inh conf	Kir2-1 spec	KCNK9 uninduced
CCOc1ccc(N(C)Cc2cc(=O)oc3ccc(OCC)cc23)cc1	i	i	-0.15	i	-3.8	-11.4*	42.5%*	i	32.5%*
O=C(CCCSc1ccc(Cl)cc1)Nc1cc(S(=O)(=O)N2CCOCC2)ccc1O	i	/	/	/	/	/	/	/	/
COCCN=c1scc(-c2ccco2)n1/N=C/c1ccc(O)c(O)c1O	i	/	/	/	/	/	/	/	/
CC1(C)CC(=O)C=C(Nc2cccc(Cl)c2Cl)C1	i	i	-0.01	i	-4.7	i	/	/	/
COc1cc(S(=O)(=O)N2CCN(Cc3ccc4c(c3)OCO4)CC2)c(C)cc1C	i	i	1.06	i	-6.7	i	i	i	i
Cc1ccc(CNC(=O)CCC(=O)N2CC(C)Oc3ccc(Cl)cc32)cc1 (stereo unspecified)	i	i	0.59	i	-10.3	i	/	/	/
CCCCc1nc2cc(C(=O)NC3CCOC(C)(C)C3)ccc2o1 (stereo unspecified)	i	i	0.6	i	-8.4	i	/	/	/
CCOC(=O)c1cc(-c2ccc(OC)cc2F)nc2c1c(C)nn2CCC#N	i	6*	2.04	i	-8.4	-10.6*	53.5%*	i	33.5%*
C=CCNC(=S)N1CCC(Cc2ccccc2)CC1	i	i	1.58	i	-9.4	i	/	/	/
CC(=O)N1CCN(C(=O)c2ccccc2NS(=O)(=O)c2ccc(F)cc2)CC1	i	/	/	/	/	/	/	/	/
CS(=O)(=O)N1CCc2cc(C(=O)Nc3ccc(Br)cc3)ccc21	i	i	1.71	i	-8.0	i	/	/	/
CCCC1CCC(=C(C#N)C(N)=O)CC1 (stereo unspecified)	i	i	0.94	i	-7.3	-8.78*	i	i	i
CCc1ccc(OCC(=O)NC(=S)Nc2cccc(CO)c2)c(Br)c1	i	i	0.17	i	-7.6	i	/	/	/
Cc1ccc2ccc(C(Nc3ccccn3)c3ccccc3)c(O)c2n1 (stereo unspecified)	i	i	-0.19	i	-9.8	i	i	i	i
CC(NCC(=O)Nc1cc(S(=O)(=O)N2CCCCCC2)ccc1Cl)c1ccccc1 (stereo unspecified)	i	i	1.17	i	-11.9	i	i	i	i
CCOc1ccccc1C(=O)Nc1cc(Cl)ccc1O	i	i	1.97	i	-11.9	-11.8*	52.5%*	i	36.0%*
O=C(NS(=O)(=O)N1CCCC1)C1=C(N2CCCC2)COC1=O	i	/	/	/	/	/	/	/	/
CN(C)c1nc(Nc2ccccc2)nc(N(C)C)n1	i	i	1.1	i	-11.4	i	/	/	/
Cc1cc(OCc2ccc(F)cc2)nc(-c2ccccc2O)n1	i	i	-0.28	i	-3.6	-10.2*	66.5%*	i	37.0%*
CCOC(=O)c1ccccc1-n1nnnc1C	i	i	0.25	i	-7.4	i	/	/	/
O=C1CSC(=S)N1/N=C/c1cc(Br)c(O)c(Br)c1	i	i	-9.01	i	-32.8	-9.83*	64.0%*	57.0%*	70.5%*
N#Cc1nc(Cc2ccccc2)oc1N1CCC(Cc2ccccc2)CC1	i	i	0.99	i	-7.2	i	i	i	i
CC(C)(C)c1ccc(/C=N/NC(=S)NC2CCCCC2)cc1	i	i	0.5	i	-7.0	i	i	i	i
O=C(Nc1nnc(-c2ccc3c(c2)CCCC3)o1)c1ccc(Cl)cc1Cl	i	i	3	52*	18.9*	i	i	i	i
CCOC(=O)C1=C(C)NC(C)=C(C(=O)OCC)C1/C=C/c1ccccc1	i	i	-0.53	i	-16.0	i	/	/	/
SMILES	KCNK3 block	KCNQ1 inh	Kir21 inh	KCNQ1 act	hERG protect	KCNK9 block	KCNK9 inh conf	Kir2-1 spec	KCNK9 uninduced
Nc1nc2c(s1)COc1ccccc1-2	i	i	-0.19	i	-4.5	i	/	/	/
Cc1ccc(CNC(=O)c2ccc(CNS(=O)(=O)c3ccc4c(c3)C(C)(C)C(=O)N4C)cc2)o1	i	i	1.3	i	-7.0	i	i	i	i
Cc1ccc(CSCC(=O)Nc2cc(S(=O)(=O)N3CCOCC3)ccc2OCC(F)(F)F)cc1	i	/	/	/	/	/	/	/	/
OCCn1c(SCCOc2ccccc2)nc2ccccc21	i	i	-0.61	i	-7.9	i	/	/	/
O=C(NC1CCCc2ccccc21)C(Cc1ccccc1)NS(=O)(=O)c1cccs1 (stereo unspecified)	i	i	-0.27	i	-8.8	i	/	/	/
Cc1ccc(NC(=O)CSc2ccccc2NC(=O)c2ccccc2)cc1Cl	i	i	-0.33	i	-5.2	i	/	/	/
O=C(NNC(=O)c1ccc2c(=O)n3c(nc2c1)CCC3)c1cccc(Cl)c1	i	i	0.09	i	-13.6	i	/	/	/
COc1ccc(/C=C(/CC(=O)NCc2ccc(Cl)cc2)c2nc3ccccc3s2)cc1	i	i	0.96	i	-5.5	-18.9*	65.5%*	i	46.5%*
CCOC(=O)C1CCCN(Cc2cc(Br)c(OC)cc2OC)C1 (stereo unspecified)	i	i	-0.74	i	-12.2	i	i	i	i
O=C(/C=C/c1ccccc1)c1cc(Br)ccc(=O)c1O	i	i	-1.71	22*	11.6*	i	i	i	i
O=C(COc1ccccc1[N+](=O)[O-])Nc1ccc2oc(=O)ccc2c1	i	i	0.26	i	-4.2	-9.63*	i	i	i
Cc1ccccc1C(=O)NNC(=S)NC(=O)c1cccs1	i	i	-0.2	i	-8.5	i	/	/	/
COc1cccc(COc2ccc3ccc(=O)oc3c2)c1	i	i	-0.13	i	-7.2	i	/	/	/
CC(c1ccccc1)N1C(=O)c2ccc(C(=O)Nc3ccccc3C(=O)O)cc2C1=O (stereo unspecified)	i	i	0.06	i	-17.6	i	/	/	/
CN(C)C(=O)c1cc(C(=O)c2c(F)cccc2F)c[nH]1	i	i	0.43	i	-6.3	i	/	/	/
CC1CCC(C(C)C)C(OC(=O)COC(=O)c2ccc(N)cc2)C1 (stereo unspecified)	i	i	0.59	i	-3.0	i	i	i	i
